Experimental data published in ChEMBL document CHEMBL4196209, “Validation of Matrix Metalloproteinase-9 (MMP-9) as a Novel Target for Treatment of Diabetic Foot Ulcers in Humans and Discovery of a Potent and Selective Small-Molecule MMP-9 Inhibitor That Accelerates Healing” (J Med Chem, 2018).
Activity calls are given as the source filed them. The calls are words filed in the database; no cut-off is given here.

What was measured:
[1] = biological target: 72 kDa type IV collagenase (Homo sapiens, UniProt P08253); experiment: Slow binding inhibition of human recombinant MMP2 using MOCAc-Pro-Leu-Gly-Leu-A2pr(Dnp)-Ala-Arg-NH2 substrate
72 kDa type IV collagenase, sequence (P08253 whole entry): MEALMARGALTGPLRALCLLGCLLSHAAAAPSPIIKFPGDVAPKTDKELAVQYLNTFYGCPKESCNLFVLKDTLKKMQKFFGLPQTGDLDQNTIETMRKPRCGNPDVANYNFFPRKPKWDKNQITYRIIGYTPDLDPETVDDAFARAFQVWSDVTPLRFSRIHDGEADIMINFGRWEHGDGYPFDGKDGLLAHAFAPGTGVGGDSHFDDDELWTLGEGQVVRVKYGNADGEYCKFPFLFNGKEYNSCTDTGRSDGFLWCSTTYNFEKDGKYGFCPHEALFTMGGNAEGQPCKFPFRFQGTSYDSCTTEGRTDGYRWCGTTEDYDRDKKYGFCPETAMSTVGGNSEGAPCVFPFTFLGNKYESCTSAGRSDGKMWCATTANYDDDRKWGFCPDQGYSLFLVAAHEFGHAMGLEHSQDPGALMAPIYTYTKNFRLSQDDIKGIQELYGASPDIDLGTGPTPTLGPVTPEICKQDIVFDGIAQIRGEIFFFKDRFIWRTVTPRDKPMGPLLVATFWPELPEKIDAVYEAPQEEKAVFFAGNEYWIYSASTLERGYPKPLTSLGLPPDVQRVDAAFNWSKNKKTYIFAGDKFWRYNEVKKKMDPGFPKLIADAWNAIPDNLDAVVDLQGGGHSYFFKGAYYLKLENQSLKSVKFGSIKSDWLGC
Outline: (§1)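 Fluorogenic continuous assay of recombinant enzymes; Mca-KPLGL-Dpa-AR-NH2 substrate for MMP-1, MMP-8, ADAM10; Mca-PLAQAV-Dpa-RSSSR-NH2 for ADAM9; MOCAc-PLGL-A2pr(Dnp)-AR-NH2 for MMP-2, MMP-9, MMP-14 with Km determined beforehand. Inhibitor stocks 10 mM in DMSO; duplicates, repeated three times; Ki for slow-binding inhibitors from koff/kon.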

[2] = AUC in C57BLKS/6J db/db mouse plasma at 2 mg/kg, iv dosed as single administration by UPLC-MRM analysis; format: ADME, organism-based
[3] = tested on: Mus musculus; experiment: Reduction in ROS generation in db/db BKS.Cg-Dock7m+/+ Lepr db/J mouse model of full-thickness excision at 50 ug/wound/day for 3 days dosed topically 1 day after wound creation by L-012 dye based assay; format: functional, organism-based
Outline: (§2)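 Wounded db/db mice dosed topically with 50 µg/wound/day or water vehicle; on days 1, 2, 3 and 7 post-wounding, anaesthetised with 2% isoflurane, injected ip with 200 µL L-012 (5 mg/mL in PBS), and bioluminescence imaged immediately at 5-min intervals; n = 3/group/time point.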

[4] = in vivo; conditions: C57BLKS/6J db/db, mouse, plasma, topical or ocular, 2 mg/kg
[5] = biological target: T1, Interstitial collagenase (Homo sapiens) (UniProt P03956); experiment: Inhibition of human recombinant MMP1 catalytic domain at 100 uM using Mca-Lys-Pro-Leu-Gly-Leu-Dpa-Ala-Arg-NH2 substrate; outline: as §1
T1 sequence (whole entry): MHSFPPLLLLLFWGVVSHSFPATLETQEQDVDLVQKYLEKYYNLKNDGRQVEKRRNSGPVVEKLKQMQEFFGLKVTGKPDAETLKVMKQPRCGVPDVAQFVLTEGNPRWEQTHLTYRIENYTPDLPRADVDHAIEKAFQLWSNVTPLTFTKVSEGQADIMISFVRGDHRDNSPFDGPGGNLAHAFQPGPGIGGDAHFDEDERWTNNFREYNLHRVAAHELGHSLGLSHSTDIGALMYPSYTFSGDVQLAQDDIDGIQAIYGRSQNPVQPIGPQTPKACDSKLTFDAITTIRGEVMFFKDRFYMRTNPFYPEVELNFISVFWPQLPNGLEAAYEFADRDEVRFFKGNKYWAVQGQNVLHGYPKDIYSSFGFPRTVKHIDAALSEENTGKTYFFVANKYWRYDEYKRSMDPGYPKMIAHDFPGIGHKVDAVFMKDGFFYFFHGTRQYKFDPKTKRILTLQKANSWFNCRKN

[6] = biological target: Matrix metalloproteinase-14 (Homo sapiens, UniProt P50281); experiment: Slow binding inhibition of human recombinant MMP14 catalytic domain using MOCAc-Pro-Leu-Gly-Leu-A2pr(Dnp)-Ala-Arg-NH2 substrate; outline: as §1
[7] = tested on: Mus musculus; experiment: Inhibition of MMP9 activity in db/db BKS.Cg-Dock7m+/+ Lepr db/J mouse model of full-thickness excision using DQ-gelatin substrate at 50 ug/wound/day for 14 days dosed topically 1 day after wound creation by in-situ zymography; format: functional, organism-based
[8] = biological target: Stromelysin-1 (Homo sapiens) (UniProt P08254); experiment: Inhibition of human recombinant MMP3 catalytic domain at 100 uM using MOCAc-Arg-Pro-Lys-Pro-Val-Glu-Nva-Trp-Arg-Lys(Dnp)-NH2 substrate
Stromelysin-1 (Homo sapiens), sequence (P08254 100-477 limits assumed): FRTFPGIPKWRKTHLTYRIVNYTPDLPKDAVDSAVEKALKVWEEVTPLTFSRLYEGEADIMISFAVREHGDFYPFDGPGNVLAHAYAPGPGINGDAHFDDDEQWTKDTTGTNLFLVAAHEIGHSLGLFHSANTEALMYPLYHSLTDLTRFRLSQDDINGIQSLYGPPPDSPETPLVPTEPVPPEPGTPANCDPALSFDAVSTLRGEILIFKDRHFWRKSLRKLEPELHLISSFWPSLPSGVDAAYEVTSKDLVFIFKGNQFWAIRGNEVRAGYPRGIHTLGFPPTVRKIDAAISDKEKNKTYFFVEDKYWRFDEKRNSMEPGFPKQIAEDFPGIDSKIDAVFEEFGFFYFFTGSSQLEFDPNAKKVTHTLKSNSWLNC

[9] = tested on: Mus musculus; experiment: Reduction in NFkappaB p65 protein levels generation in db/db BKS.Cg-Dock7m+/+ Lepr db/J mouse model of full-thickness excision at 50 ug/wound/day for 2 days dosed topically 1 day after wound creation by ELISA; format: functional, organism-based
[10] = tested on: Mus musculus; experiment: Induction of wound healing in db/db BKS.Cg-Dock7m+/+ Lepr db/J mouse model of full-thickness excision at 50 ug/wound/day for 14 days dosed topically 1 day after wound creation; format: functional, organism-based
Outline: (§3)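 Female db/db mice (8 weeks, ~40 g) with 8 mm full-thickness dorsal excision wound, Tegaderm-covered; from day 1, 100 µL of 0.5 mg/mL aqueous solution (50 µg/wound/day) or water vehicle topically once daily for 14 days. Wounds measured days 0, 7, 10, 14; cryosections for H&E re-epithelialization and DQ-collagen in-situ zymography, n = 3/group/time point.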

[11] = tested on: Mus musculus; experiment: Reduction in NFkappaB p65 protein levels generation in db/db BKS.Cg-Dock7m+/+ Lepr db/J mouse model of full-thickness excision at 50 ug/wound/day for 7 days dosed topically 1 day after wound creation by ELISA; format: functional, organism-based
[12] = biological target: T2, Disintegrin and metalloproteinase domain-containing protein 10 (Homo sapiens) (UniProt O14672); experiment: Inhibition of human recombinant ADAM10 at 100 uM using Mca-Lys-Pro-Leu-Gly-Leu-Dpa-Ala-Arg-NH2 substrate; outline: as §1
T2 sequence (whole entry): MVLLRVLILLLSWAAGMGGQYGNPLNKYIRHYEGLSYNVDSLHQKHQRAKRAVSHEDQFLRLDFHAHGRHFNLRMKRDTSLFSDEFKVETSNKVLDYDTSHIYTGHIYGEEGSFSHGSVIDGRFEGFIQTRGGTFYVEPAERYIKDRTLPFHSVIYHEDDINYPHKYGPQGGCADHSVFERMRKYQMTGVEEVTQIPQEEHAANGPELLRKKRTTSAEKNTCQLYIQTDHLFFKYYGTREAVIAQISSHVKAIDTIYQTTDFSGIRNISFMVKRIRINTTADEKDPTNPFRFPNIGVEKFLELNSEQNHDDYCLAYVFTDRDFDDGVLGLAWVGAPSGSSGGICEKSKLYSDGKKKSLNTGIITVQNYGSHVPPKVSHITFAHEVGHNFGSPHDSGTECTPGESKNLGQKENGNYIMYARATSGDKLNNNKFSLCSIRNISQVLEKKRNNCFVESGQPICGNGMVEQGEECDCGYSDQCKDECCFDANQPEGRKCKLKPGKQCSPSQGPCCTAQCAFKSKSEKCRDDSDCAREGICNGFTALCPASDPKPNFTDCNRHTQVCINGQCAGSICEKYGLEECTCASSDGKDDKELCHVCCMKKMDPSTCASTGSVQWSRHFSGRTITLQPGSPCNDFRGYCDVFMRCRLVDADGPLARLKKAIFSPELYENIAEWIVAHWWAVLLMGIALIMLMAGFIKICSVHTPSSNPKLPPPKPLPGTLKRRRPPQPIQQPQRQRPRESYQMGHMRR

[13] = tested on: Mus musculus; experiment: Reduction in NFkappaB p65 protein levels generation in db/db BKS.Cg-Dock7m+/+ Lepr db/J mouse model of full-thickness excision assessed as p65 AUC level at 50 ug/wound/day for 7 days dosed topically 1 day after wound creation by ELISA (reference value: 834 +/- 121 ug/mg.day); format: functional, organism-based
[14] = tested on: Mus musculus; experiment: Reduction in ROS generation in db/db BKS.Cg-Dock7m+/+ Lepr db/J mouse model of full-thickness excision at 50 ug/wound/day for 7 days dosed topically 1 day after wound creation by L-012 dye based assay; format: functional, organism-based; outline: as §2
[15] = tested on: Salmonella typhimurium; experiment: Mutagenicity in Salmonella typhimurium by Ames test; format: toxicity, organism-based; conditions: salmonella enterica subsp. enterica serovar typhimurium
[16] = tested on: Mus musculus; experiment: Reduction in NFkappaB p65 protein levels generation in db/db BKS.Cg-Dock7m+/+ Lepr db/J mouse model of full-thickness excision at 50 ug/wound/day for 1 day dosed topically 1 day after wound creation by ELISA; format: functional, organism-based
[17] = tested on: Mus musculus; experiment: Induction of wound healing in db/db BKS.Cg-Dock7m+/+ Lepr db/J mouse model of full-thickness excision at 50 ug/wound/day for 7 days dosed topically 1 day after wound creation; format: functional, organism-based; outline: as §3
[18] = tested on: Mus musculus; experiment: Inhibition of MMP8 activity in db/db BKS.Cg-Dock7m+/+ Lepr db/J mouse model of full-thickness excision using DQ-collagen substrate at 50 ug/wound/day for 14 days dosed topically 1 day after wound creation by in-situ zymography; format: functional, organism-based; outline: as §3
[19] = AUC in C57BLKS/6J db/db mouse plasma at 2 mg/kg applied topically to wounds as single administration by UPLC-MRM analysis; format: ADME, organism-based; conditions: topical or ocular
[20] = tested on: Mus musculus; experiment: Induction of wound healing in db/db BKS.Cg-Dock7m+/+ Lepr db/J mouse model of full-thickness excision assessed as increase in re-epithelialization at 50 ug/wound/day for 14 days dosed topically 1 day after wound creation by H and E staining; format: functional, organism-based; outline: as §3
[21] = biological target: T3, Disintegrin and metalloproteinase domain-containing protein 9 (Homo sapiens) (UniProt Q13443); experiment: Inhibition of human recombinant ADAM9 at 100 uM using Mca-Pro-Leu-Ala-Gln-Ala-Val-Dpa-Arg-Ser-Ser-Ser-Arg-NH2 substrate; outline: as §1
T3 sequence (whole entry): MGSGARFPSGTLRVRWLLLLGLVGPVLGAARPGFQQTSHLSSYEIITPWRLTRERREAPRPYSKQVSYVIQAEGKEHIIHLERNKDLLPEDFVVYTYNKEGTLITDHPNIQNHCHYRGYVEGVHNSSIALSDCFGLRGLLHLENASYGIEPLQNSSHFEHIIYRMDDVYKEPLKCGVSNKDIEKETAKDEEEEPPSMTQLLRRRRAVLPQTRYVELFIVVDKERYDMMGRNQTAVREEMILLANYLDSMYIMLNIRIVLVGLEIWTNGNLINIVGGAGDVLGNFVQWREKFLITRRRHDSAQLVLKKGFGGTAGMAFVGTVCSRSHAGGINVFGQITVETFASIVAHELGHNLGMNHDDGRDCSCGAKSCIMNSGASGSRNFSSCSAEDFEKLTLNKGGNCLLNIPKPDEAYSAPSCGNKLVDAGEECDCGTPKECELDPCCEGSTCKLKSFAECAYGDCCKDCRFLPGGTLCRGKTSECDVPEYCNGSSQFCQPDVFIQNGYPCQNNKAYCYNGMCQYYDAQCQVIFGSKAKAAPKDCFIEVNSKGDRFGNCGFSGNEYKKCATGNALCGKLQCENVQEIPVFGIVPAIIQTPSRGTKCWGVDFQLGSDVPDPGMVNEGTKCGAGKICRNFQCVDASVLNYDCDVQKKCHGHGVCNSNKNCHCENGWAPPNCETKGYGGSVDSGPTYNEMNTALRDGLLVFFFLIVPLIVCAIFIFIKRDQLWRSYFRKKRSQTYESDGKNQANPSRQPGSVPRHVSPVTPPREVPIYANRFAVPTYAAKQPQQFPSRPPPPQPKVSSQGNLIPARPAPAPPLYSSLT

[22] = biological target: T4, Matrilysin (Homo sapiens) (UniProt P09237); experiment: Inhibition of human recombinant MMP7 at 100 uM using MOCAc-Pro-Leu-Gly-Leu-A2pr(Dnp)-Ala-Arg-NH2 substrate
T4 sequence (whole entry): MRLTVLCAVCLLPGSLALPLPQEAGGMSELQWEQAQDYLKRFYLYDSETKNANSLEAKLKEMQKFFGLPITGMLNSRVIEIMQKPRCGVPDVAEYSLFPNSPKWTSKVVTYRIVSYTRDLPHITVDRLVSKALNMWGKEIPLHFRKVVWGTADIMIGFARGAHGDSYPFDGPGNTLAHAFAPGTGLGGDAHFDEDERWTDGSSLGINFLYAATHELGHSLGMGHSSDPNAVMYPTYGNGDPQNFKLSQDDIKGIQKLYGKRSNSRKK

[23] = biological target: T1, Interstitial collagenase (Homo sapiens); experiment: Inhibition of human recombinant MMP1 catalytic domain using Mca-Lys-Pro-Leu-Gly-Leu-Dpa-Ala-Arg-NH2 substrate; outline: as §1

**Q.** What does the source list for `Cl.NCc1ccc(Oc2ccc(S(=O)(=O)C[C@H]3CS3)cc2)cc1`?
**A.** Ki [1]: 127 nM; AUC [2]: 0.583 µM·h; Activity [3]: Active; bioavailability [4]: 3.7%; inhibition [5]: 22%; Ki [6]: 119 nM; inhibition [7]: Active; inhibition [8]: 37%; Activity [9]: Active; Activity [10]: Active; Activity [11]: Active; inhibition [12]: 13%; AUC [13]: 492 µg/mg/day; Activity [14]: Active; Activity [15]: Non-Toxic; Activity [16]: Active; Activity [17]: Active; inhibition [18]: inactive; AUC [19]: 0.0217 µM·h; Activity [20]: Active; inhibition [21]: 41%; inhibition [22]: 20%

**Q.** Which results are given for `NCc1ccc(Oc2ccc(S(=O)(=O)CC3CS3)cc2)cc1` (racemic)?
**A.** inhibition [5]: 4%; inhibition [7]: Active; inhibition [8]: 23%; Activity [10]: inactive; inhibition [12]: 14%; inhibition [18]: Active; Activity [20]: Active; inhibition [21]: 31%; inhibition [22]: 1%

**Q.** For `NCc1ccc(Oc2ccc(S(=O)(=O)C[C@@H]3CS3)cc2)cc1`, which Ki [1] is on record?
**A.** 37 nM

**Q.** What about the inhibition [5] of the same compound?
**A.** 24%

**Q.** What about the Ki [6] of the same compound?
**A.** 53 nM

**Q.** And the inhibition [7]?
**A.** Active

**Q.** What about the inhibition [8] of the same compound?
**A.** 22%

**Q.** What about the Activity [10] of the same compound?
**A.** inactive

**Q.** What about the inhibition [12] of the same compound?
**A.** 5%

**Q.** And the inhibition [18]?
**A.** Active

**Q.** And the Activity [20]?
**A.** Active

**Q.** And the inhibition [21]?
**A.** 25%

**Q.** And the inhibition [22]?
**A.** 15%

**Q.** With `O=S(=O)(CC1CS1)c1ccc(Oc2ccc(O)cc2)cc1` (stereo not drawn) as the compound, how does the A0.5 [23] read?
**A.** Nottraceable
